Data reported in ChEMBL document CHEMBL2434933, “Synthesis, physicochemical properties of allopurinol derivatives and their biological activity against Trypanosoma cruzi” (Eur J Med Chem, 2013).
Converted amounts (≈) assume the structure as drawn. The source made the active and inactive calls. The calls are words filed in the database; no cut-off is given here.

Experiments:
[1] = Stability of the compound in simulated gastric fluid assessed as retention time by micellar liquid chromatography; assay type: physicochemical; conditions: simulated gi fluid
[2] = Stability of the compound in 0.1 M SDS-0.01 M 7.5% (v/v) 1-propanol-NaH2PO4/H3PO4 assessed as compound recovery at 3.5 x 10^-7 mol/ml by micellar liquid chromatography; assay type: physicochemical
How it was run: (§1)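 Recovery: N1-acyl compounds were spiked at 7.5 x 10^-9, 6 x 10^-8 and 3.5 x 10^-7 mol/mL (ten replicates each) into pH 1.2 and 6.8 buffers, SGF and SIF. Analysis used MLC with 0.1 M SDS–7.5% 1-propanol–0.01 M NaH2PO4/H3PO4 pH 3.0, at 1 mL/min, 25 °C and 276 nm. Recovery was calculated against working standards.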

[3] = Stability of the compound in 0.1 M SDS-0.01 M 7.5% (v/v) 1-propanol-NaH2PO4/H3PO4 assessed as compound recovery at 6 x 10^-8 mol/ml by micellar liquid chromatography; assay type: physicochemical; how it was run: as §1
[4] = Stability of the compound in 0.1 M SDS-0.01 M 7.5% (v/v) 1-propanol-NaH2PO4/H3PO4 assessed as compound recovery at 7.5 x 10^-9 mol/ml by micellar liquid chromatography; assay type: physicochemical; how it was run: as §1
[5] = Octanol-water partition coefficient, log P of the compound by RP-HPLC analysis; assay type: physicochemical
How it was run: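 RP-HPLC lipophilicity: isocratic buffer pH 5.5–MeOH, 30–75% MeOH in 5% steps. Three injections per compound and five per standard at each ratio. log k' = log(tR − t0)/t0 was computed from retention times.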

[6] = Half life in human plasma; assay type: ADME, cell-free
How it was run: (§2)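 Stability in human plasma was followed by micellar LC, with allopurinol tracked as product. Pseudo-first-order kinetics gave t1/2 or kobs.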

[7] = Drug degradation in buffer at 37 degC at pH 6.8 after 3 hrs in presence of pancreatin; assay type: physicochemical; conditions: buffer with pancreatin, read-out: Drug degradation
How it was run: (§3)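 Compounds came from DMSO stocks of 1.0 x 10^-4 mol/mL. They were incubated at 37 °C in buffer pH 1.2 or SGF (pepsin) for 1 h, and in buffer pH 6.8 or SIF (pancreatin) for 3 h. Samples were analysed by micellar LC. Percent degradation was reported; kinetics were treated as pseudo-first-order.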

[8] = Drug degradation in simulated intestinal fluid at 37 degC after 3 hrs; assay type: physicochemical; conditions: read-out: Drug degradation; how it was run: as §3
[9] = Drug degradation in 3.5% H2O2 assessed as allopurinol formation; assay type: physicochemical
[10] = Drug degradation in simulated gastric fluid at 37 degC after 1 hr; assay type: physicochemical; conditions: read-out: Drug degradation; how it was run: as §3
[11] = Drug degradation in 0.1 M HCl assessed as allopurinol formation at 1 mg/ml at 90 degC; assay type: physicochemical; conditions: buffer
[12] = Drug degradation in 0.1 M NaOH assessed as allopurinol formation at 1 mg/ml at 90 degC; assay type: physicochemical
Plasma = test: Metabolic stability of the compound in human plasma; assay type: ADME, cell-free; how it was run: as §2
[13] = Intrinsic solubility of the compound in standard phosphate buffer at pH 6.8 at 37 degC after 24 hrs by shake-flask method; assay type: physicochemical; conditions: read-out: Intrinsic_solubility
How it was run: (§4)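 Shake-flask intrinsic solubility: solid compound was added to phosphate buffer until excess remained undissolved. The thermostated saturated solution was shaken for 24 h to reach equilibrium, at 25 °C and at 37 °C.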

[14] = Intrinsic solubility of the compound in standard phosphate buffer at pH 6.8 at 25 degC after 24 hrs by shake-flask method; assay type: physicochemical; conditions: read-out: Intrinsic_solubility; how it was run: as §4
[15] = Drug degradation in buffer at 37 degC at pH 1.2 after 1 hr
[16] = Cytotoxicity against mouse splenocytes assessed as cell viability at 50 times IC50 after 32 hrs by Alamar Blue assay; assay type: cell-based; conditions: splenocyte
How it was run: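 Viability was read by Alamar Blue and expressed as percent of untreated control. Two experiments, each in duplicate.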

Trypanosoma cruzi [17] = test: Antimicrobial activity against blood stream form of Trypanosoma cruzi RA assessed as growth inhibition at 1 to 70 ug/ml after 24 hrs by Neubauer chamber counting analysis; assay type: functional, organism-based
How it was run: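 RA-strain bloodstream trypomastigotes were enriched from infected-mouse blood at peak parasitemia. They were used at 1.5 x 10^6/mL in RPMI 1640 with 10% FCS. Parasites were exposed for 24 h at 37 °C in 5% CO2 to 0–70 ug/mL compound from 40 mM DMSO stocks (final DMSO <0.5%). 0.5% DMSO served as negative control. Surviving parasites were counted by Neubauer chamber. Three independent experiments, each in triplicate.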

Trypanosoma cruzi [18] = test: Antimicrobial activity against Trypanosoma cruzi RA amastigotes infected in African green monkey Vero cells assessed as growth inhibition after 72 hrs by Giemsa staining-based light microscopy; assay type: functional, organism-based
How it was run: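 Vero cells irradiated at 2000 rads, seeded on coverslips and infected with bloodstream trypomastigotes of RA strain at 5:1 parasite:cell for 24 h. Free parasites were washed off and cultures incubated 72 h with compound, 0.5–50 range, triplicate, at 37 °C in 5% CO2. Vehicle 0.5% DMSO. Coverslips were methanol-fixed and Giemsa-stained. Infection rate and amastigotes per cell (100 infected cells) were read by light microscopy. IC50 estimated from percentage infection.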

Trypanosoma cruzi [19] = test: Antimicrobial activity against Trypanosoma cruzi RA amastigotes infected in African green monkey Vero cells assessed as growth inhibition at 1 ug/ml after 72 hrs by Giemsa staining-based light microscopy; assay type: functional, organism-based
How it was run: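 RA-strain bloodstream trypomastigotes infected irradiated Vero cells (2000 rads) on coverslips at a 5:1 parasite:cell ratio for 24 h. Cells were washed, then exposed to 1 ug/mL compound for 72 h at 37 °C in 5% CO2. Coverslips were fixed in methanol and Giemsa-stained. Infected cells were scored by light microscopy against untreated infected cultures.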

[20] = Stability of the compound in simulated intestinal fluid assessed as retention time by micellar liquid chromatography; assay type: physicochemical; conditions: simulated gi fluid
[21] = Stability of the compound in buffer at 37 degC at pH 6.8 after 3 hrs in presence of pancreatin; assay type: ADME; conditions: pH 6.8, 3 h; how it was run: as §3
[22] = Stability of the compound in simulated intestinal fluid at 37 degC after 3 hrs; assay type: physicochemical; conditions: simulated gi fluid; how it was run: as §3
[23] = Stability of the compound in buffer at 37 degC at pH 1.2 after 1 hr in presence of pepsin; assay type: ADME; conditions: isolated protein, pH 1.2, 1 h; how it was run: as §3
[24] = Stability of the compound in simulated gastric fluid at 37 degC after 1 hr; assay type: physicochemical; conditions: simulated gi fluid; how it was run: as §3
[25] = Dissociation constant, pKa of the compound at 25 degC; assay type: physicochemical
How it was run: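 pKa computed with ACDpKa software. Only for the parent drug was it checked against a pH-solubility profile at 25 °C.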

[26] = Drug degradation in 0.1 M NaOH at 1 mg/ml at 90 degC after 16 hrs; assay type: physicochemical
How it was run: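 Compound at 1 mg/mL was heated in 0.1 M NaOH at 90 °C for 16 h. Percent degradation was quantified by micellar liquid chromatography.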

[27] = Stability of the compound in 0.05 M SDS-0.01 M NaH2PO4/H3PO4 assessed as compound recovery at 6 x 10^-8 mol/ml by micellar liquid chromatography; assay type: physicochemical
How it was run: (§5)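 Analytical recovery. Standards at 7.5 × 10⁻⁹, 6 × 10⁻⁸ and 3.5 × 10⁻⁷ mol/mL, ten replicates each, were spiked into pH 1.2 and pH 6.8 buffers and into SGF and SIF. They were analysed by MLC with mobile phase 0.05 M SDS–0.01 M NaH2PO4/H3PO4 pH 3.0 at 1.25 mL/min, 25 °C, detection at 250 nm. Recovery was found concentration relative to working standards.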

[28] = Stability of the compound in 0.05 M SDS-0.01 M NaH2PO4/H3PO4 assessed as compound recovery at 3.5 x 10^-7 mol/ml by micellar liquid chromatography; assay type: physicochemical; how it was run: as §5
[29] = Stability of the compound in 0.05 M SDS-0.01 M NaH2PO4/H3PO4 assessed as compound recovery at 7.5 x 10^-9 mol/ml by micellar liquid chromatography; assay type: physicochemical; how it was run: as §5
[30] = Drug degradation in 30% H2O2 assessed as allopurinol formation; assay type: physicochemical

| Retention_time [1] [min] | Drug recovery [2] [%] | Drug recovery [3] [%] | Drug recovery [4] [%] | logP [5] | Stability (Plasma) | solubility thermodynamic at 24 h [13] [µg/mL] | solubility thermodynamic at 24 h [14] [µg/mL] | Retention_time [20] [min] | SMILES | growth inhibition (GI) (Trypanosoma cruzi [17]) | growth inhibition (GI) (Trypanosoma cruzi [19]) | further results |
| --- | --- | --- | --- | --- | --- | --- | --- | --- | --- | --- | --- | --- |
| 4 | 103.18 | 103.09 | 99.74 | 1.22 | Unstable | > 65 | > 65 | – | CCC(=O)n1ncc2c(O)ncnc21 | – | – | half-life [6]: 9.5 min; metabolised at 3 h [7]: 100%; degraded at 3 h [8]: 100%; Stability [9]: Unstable; degraded at 1 h [10]: 32%; Stability [11]: Unstable; Stability [12]: Unstable; metabolised at 1 h [15]: 30.3% |
| 7.7 | 100.3 | 101.42 | 103.11 | 1.99 | Unstable | > 65 | > 65 | – | CCCC(=O)n1ncc2c(O)ncnc21 | – | – | half-life [6]: 6.1 min; metabolised at 3 h [7]: 100%; degraded at 3 h [8]: 100%; Stability [9]: Unstable; degraded at 1 h [10]: 26.5%; Stability [11]: Unstable; Stability [12]: Unstable; Activity [16]: Non-toxic; metabolised at 1 h [15]: 27% |
| – | – | – | – | – | – | – | – | – | CCCc1nc(O)c2c[nH]nc2n1 | inactive | – | – |
| – | – | – | – | – | – | – | – | – | CCCC(=O)n1ncc2c(=O)[nH]cnc21 | inactive | Active | IC50 (Trypanosoma cruzi [18]): 11.3 µM; inhibition (Trypanosoma cruzi [18]): Dose-dependent effect |
| – | 97.78 | 97.07 | 101.19 | 0.52 | 100% | 940 (≈ 5.73 mM) | 710 (≈ 4.32 mM) | 4.7 | CCc1nc(O)c2c[nH]nc2n1 | inactive | Active | Stability [21]: Stable; Stability [22]: Stable; Stability [23]: Stable; Stability [24]: Stable |
| – | – | – | – | – | – | – | – | – | CC(=O)n1ncc2c(=O)[nH]cnc21 | inactive | – | – |
| 3 | 99.04 | 102.42 | 98.03 | 0.4 | Unstable | > 65 | > 65 | – | CC(=O)n1ncc2c(O)ncnc21 | – | – | half-life [6]: 8.4 min; metabolised at 3 h [7]: 100%; degraded at 3 h [8]: 100%; Stability [9]: Unstable; degraded at 1 h [10]: 18.9%; Stability [11]: Unstable; Stability [12]: Unstable; metabolised at 1 h [15]: 17.1% |
| – | 100.27 | 99.59 | 101.17 | 1.14 | 100% | 2560 (≈ 14.4 mM) | 2070 (≈ 11.6 mM) | 7.8 | CCCc1nc2n[nH]cc2c(=O)[nH]1 | – | – | Stability [21]: Stable; Stability [22]: Stable; Stability [23]: Stable; Stability [24]: Stable |
| – | – | – | – | – | – | – | – | – | O=C(Cn1ccnc1[N+](=O)[O-])NCc1ccccc1 | – | Active | – |
| – | – | – | – | – | – | – | – | – | CCC(=O)n1ncc2c(=O)[nH]cnc21 | inactive | – | – |
| – | 102.77 | 102.72 | 98.57 | -0.05 | 100% | 2020 (≈ 13.5 mM) | 1480 (≈ 9.86 mM) | 3 | Cc1nc(O)c2c[nH]nc2n1 | inactive | Active | Stability [21]: Stable; Stability [22]: Stable; Stability [23]: Stable; Stability [24]: Stable; Stability [30]: Stable |

| SMILES | Retention_time [1] [min] | Drug recovery [2] [%] | Drug recovery [3] [%] | Drug recovery [4] [%] | logP [5] | Stability (Plasma) | solubility thermodynamic at 24 h [13] [µg/mL] | solubility thermodynamic at 24 h [14] [µg/mL] | Retention_time [20] [min] | growth inhibition (GI) (Trypanosoma cruzi [17]) | growth inhibition (GI) (Trypanosoma cruzi [19]) | further results |
| --- | --- | --- | --- | --- | --- | --- | --- | --- | --- | --- | --- | --- |
| Oc1ncnc2[nH]ncc12 [ALLOPURINOL] | 2.4 | 97.54 | 98.55 | 102.4 | – | 100% | 900 (≈ 6.61 mM) | 490 (≈ 3.6 mM) | 2.6 | – | Active | pKa [25]: 9.7; Stability [26]: Stable; Drug recovery [27]: 98.85%; Drug recovery [28]: 100.17%; Drug recovery [29]: 97.37%; Activity [16]: Non-toxic; IC50 (Trypanosoma cruzi [18]): 9.62 µM; inhibition (Trypanosoma cruzi [18]): Dose-dependent effect |
